From ChEMBL document CHEMBL2429855, “Efforts toward broadening the spectrum of arylomycin antibiotic activity” (Bioorg Med Chem Lett, 2013)
pIC50: −log10 of the molar value. ≈ marks a conversion by molar mass, not a printed value.

How the values were obtained:
Staphylococcus aureus [1] = assay: Antibacterial activity against Staphylococcus aureus 8325 harboring spsB (P29S) mutation assessed as growth inhibition after 22 hrs by broth microdilution method; type: functional; settings: NCTC 8325, 22 h
Procedure, shortened: (§1)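 MIC by broth microdilution against wild-type S. epidermidis RP62A, MSSA 8325, MRSA USA300 and E. coli MG1655. Also tested: S. aureus 8325 and E. coli MG1655 mutants made sensitive by mutating the resistance-conferring SPase Pro residue, an lptD hyperpermeable E. coli (outer membrane permeable to large molecules), and an E. coli combining lptD with SPase sensitization.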

Signal peptidase I = Signal peptidase I (Escherichia coli K-12, UniProt P00803); assay: Binding affinity to Escherichia coli type-1 signal peptidase lepB using decanoyl-LSSPAYNO2A-ADKabzPD and decanyol-LTPTAYNO2A-ASKKabzDD as substrate by fluorescence assay
Staphylococcus aureus [2] = assay: Antibacterial activity against wild type methicillin-sensitive Staphylococcus aureus 8325 assessed as growth inhibition after 22 hrs by broth microdilution method; type: functional; settings: NCTC 8325, 22 h; procedure, shortened: as §1
[3] = test system: Staphylococcus epidermidis; assay: Antibacterial activity against wild type Staphylococcus epidermidis RP62A assessed as growth inhibition after 22 hrs by broth microdilution method; type: functional; procedure, shortened: as §1
Escherichia coli [4] = assay: Antibacterial activity against wild type Escherichia coli MG1655 assessed as growth inhibition after 22 hrs by broth microdilution method; type: functional; settings: K-12 substr. MG1655, 22 h; procedure, shortened: as §1
Staphylococcus aureus [5] = assay: Antibacterial activity against wild type methicillin-resistant Staphylococcus aureus USA300 assessed as growth inhibition after 22 hrs by broth microdilution method; type: functional; settings: USA300, 22 h; procedure, shortened: as §1
Escherichia coli [6] = assay: Antibacterial activity against Escherichia coli MG1655 harboring lptD lepB (P84L) mutation assessed as growth inhibition after 22 hrs by broth microdilution method; type: functional; settings: K-12 substr. MG1655, 22 h; procedure, shortened: as §1
Escherichia coli [7] = assay: Antibacterial activity against Escherichia coli MG1655 harboring lepB (P84L) mutation assessed as growth inhibition after 22 hrs by broth microdilution method; type: functional; settings: K-12 substr. MG1655, 22 h; procedure, shortened: as §1
Escherichia coli [8] = assay: Antibacterial activity against Escherichia coli MG1655 harboring lptD mutation assessed as growth inhibition after 22 hrs by broth microdilution method; type: functional; settings: K-12 substr. MG1655, 22 h; procedure, shortened: as §1
Signal peptidase IB = biological target: T1, Signal peptidase IB (Staphylococcus aureus, UniProt P0A070); assay: Binding affinity to Staphylococcus aureus type-1 signal peptidase using decanoyl-LSSPAYNO2A-ADKabzPD and decanyol-LTPTAYNO2A-ASKKabzDD as substrate by fluorescence assay
T1 sequence (P0A070 whole entry): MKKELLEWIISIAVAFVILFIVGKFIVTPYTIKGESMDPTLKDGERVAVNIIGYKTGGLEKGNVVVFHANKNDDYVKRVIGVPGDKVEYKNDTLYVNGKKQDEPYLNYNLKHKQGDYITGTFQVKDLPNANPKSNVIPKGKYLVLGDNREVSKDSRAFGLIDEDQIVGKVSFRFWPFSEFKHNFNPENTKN

| SMILES | MIC (Staphylococcus aureus [1]) [µg/mL] | pIC50 (Signal peptidase I) | MIC (Staphylococcus aureus [2]) [µg/mL] | MIC [3] [µg/mL] | MIC (Escherichia coli [4]) [µg/mL] | MIC (Staphylococcus aureus [5]) [µg/mL] | MIC (Escherichia coli [6]) [µg/mL] | MIC (Escherichia coli [7]) [µg/mL] | MIC (Escherichia coli [8]) [µg/mL] | pIC50 (Signal peptidase IB) |
| --- | --- | --- | --- | --- | --- | --- | --- | --- | --- | --- |
| CCCCCCCCCCCCCCCC(=O)N(C)[C@H](CO)C(=O)N[C@H](C)C(=O)NCC(=O)N(C)[C@@H]1C(=O)N[C@@H](C)C(=O)N[C@H](C(=O)O)Cc2ccc(O)c(c2)-c2cc1ccc2OCCO | 8 (≈ 8.65 µM) | 7.12 | > 64 | 1 (≈ 1.08 µM) | > 64 | > 64 | 0.02 (≈ 0.0216 µM) | 1 (≈ 1.08 µM) | 16 (≈ 17.3 µM) | 5.38 |
| CCCCCCCCCCCCCCCC(=O)N(C)[C@H](CO)C(=O)N[C@H](C)C(=O)NCC(=O)N(C)[C@@H]1C(=O)N[C@@H](C)C(=O)N[C@H](CC(=O)NCC=O)Cc2ccc(O)c(c2)-c2cc1ccc2O | > 64 | 5.99 | > 64 | 32 (≈ 34.2 µM) | > 64 | > 64 | 2 (≈ 2.14 µM) | > 64 | > 64 | < 4.67 |
| CCCCCCCCCCCCCCCC(=O)N(C)[C@H](CO)C(=O)N[C@H](C)C(=O)NCC(=O)N(C)[C@@H]1C(=O)N[C@@H](C)C(=O)N[C@H](C(=O)O)Cc2ccc(O)c(c2)-c2cc1ccc2OP(=O)(O)O | > 64 | 6.84 | > 64 | 0.3 (≈ 0.312 µM) | > 64 | > 64 | 0.03 (≈ 0.0312 µM) | 1 (≈ 1.04 µM) | 32 (≈ 33.3 µM) | 5.70 |
| CCCCCCCCCCCCCCCC(=O)N(C)[C@H](CO)C(=O)N[C@H](C)C(=O)NCC(=O)N(C)[C@@H]1C(=O)N[C@@H](C)C(=O)N[C@H](C(=O)NCC=O)Cc2ccc(O)c(c2)-c2cc1ccc2OP(=O)(OCc1ccccc1)OCc1ccccc1 | 32 (≈ 27.1 µM) | 6.71 | > 64 | 1 (≈ 0.846 µM) | > 64 | > 64 | 0.3 (≈ 0.254 µM) | 16 (≈ 13.5 µM) | 64 (≈ 54.1 µM) | 6.82 |
| CCCCCCCCCCCCCCCC(=O)N(C)[C@H](CO)C(=O)N[C@H](C)C(=O)NCC(=O)N(C)[C@@H]1C(=O)N[C@@H](C)C(=O)N[C@H](C(=O)O)Cc2ccc(O)c(c2)-c2cc1ccc2OCCN | 4 (≈ 4.33 µM) | 7.26 | > 64 | 0.1 (≈ 0.108 µM) | > 64 | 32 (≈ 34.6 µM) | 0.004 (≈ 0.00433 µM) | 0.5 (≈ 0.541 µM) | 4 (≈ 4.33 µM) | 5.46 |
| CCCCCCCCCCCCCCCC(=O)N(C)[C@H](CO)C(=O)N[C@H](C)C(=O)NCC(=O)N(C)[C@@H]1C(=O)N[C@@H](C)C(=O)N[C@H](C(=O)NCC=O)Cc2ccc(O)c(c2)-c2cc1ccc2OCCN | 32 (≈ 33.2 µM) | 7.06 | > 64 | 1 (≈ 1.04 µM) | > 64 | > 64 | 0.06 (≈ 0.0622 µM) | 2 (≈ 2.07 µM) | > 64 | 6.48 |
| CCCCCCCCCCCCCCCC(=O)N(C)[C@H](CO)C(=O)N[C@H](C)C(=O)NCC(=O)N(C)[C@@H]1C(=O)N[C@@H](C)C(=O)N[C@H](C(=O)NCC=O)Cc2ccc(O)c(c2)-c2cc1ccc2OCCO | 8 (≈ 8.28 µM) | 8.03 | > 64 | 2 (≈ 2.07 µM) | > 64 | 64 (≈ 66.2 µM) | 0.03 (≈ 0.031 µM) | 2 (≈ 2.07 µM) | 16 (≈ 16.6 µM) | 7.20 |
| CCCCCCCCCCCCCCCC(=O)N(C)[C@H](CO)C(=O)N[C@H](C)C(=O)NCC(=O)N(C)[C@@H]1C(=O)N[C@@H](C)C(=O)N[C@H](C(=O)NCP(=O)(OCC)OCC)Cc2ccc(O)c(c2)-c2cc1ccc2O | > 64 | < 4.71 | > 64 | 8 (≈ 7.77 µM) | > 64 | > 64 | 2 (≈ 1.94 µM) | > 64 | > 64 | < 4.71 |
| CCCCCCCCCCCCCCCC(=O)N(C)[C@H](CO)C(=O)N[C@H](C)C(=O)NCC(=O)N(C)[C@@H]1C(=O)N[C@@H](C)C(=O)N[C@H](C(=O)NCP(=O)(Oc2ccccc2)Oc2ccccc2)Cc2ccc(O)c(c2)-c2cc1ccc2O | > 64 | < 4.75 | > 64 | > 64 | > 64 | > 64 | 8 (≈ 7.1 µM) | > 64 | > 64 | < 4.75 |
| CCCCCCCCCCCCCCCC(=O)N(C)[C@H](CO)C(=O)N[C@H](C)C(=O)NCC(=O)N(C)[C@@H]1C(=O)N[C@@H](C)C(=O)N[C@H](C(=O)NCC=O)Cc2ccc(O)c(c2)-c2cc1ccc2O | 8 (≈ 8.68 µM) | 7.79 | > 64 | 2 (≈ 2.17 µM) | > 64 | 16 (≈ 17.4 µM) | 0.06 (≈ 0.0651 µM) | 4 (≈ 4.34 µM) | > 64 | 7.27 |
| CCCCCCCCCCCCCCCC(=O)N(C)[C@H](CO)C(=O)N[C@H](C)C(=O)NCC(=O)N(C)[C@@H]1C(=O)N[C@@H](C)C(=O)N[C@H](C(=O)NCP(=O)(OC)OC)Cc2ccc(O)c(c2)-c2cc1ccc2O | > 64 | 4.70 | > 64 | 8 (≈ 7.98 µM) | > 64 | > 64 | 2 (≈ 2 µM) | 64 (≈ 63.9 µM) | > 64 | < 4.70 |
| CCCCCCCCCCCCCCCC(=O)N(C)[C@H](CO)C(=O)N[C@H](C)C(=O)NCC(=O)N(C)[C@@H]1C(=O)N[C@@H](C)C(=O)N[C@H](C(=O)NCP(=O)(O)O)Cc2ccc(O)c(c2)-c2cc1ccc2O | > 64 | 6.07 | > 64 | 8 (≈ 8.21 µM) | > 64 | 64 (≈ 65.7 µM) | 0.1 (≈ 0.103 µM) | 4 (≈ 4.11 µM) | > 64 | 4.78 |
| CCCCCCCCCCCCCCCC(=O)N(C)[C@H](CO)C(=O)N[C@H](C)C(=O)NCC(=O)N(C)[C@@H]1C(=O)N[C@@H](C)C(=O)N[C@H](C(=O)O)Cc2ccc(O)c(c2)-c2cc1ccc2O [ARYLOMYCIN C16] | 4 (≈ 4.54 µM) | 7.15 | > 64 | 0.25 (≈ 0.284 µM) | > 64 | > 64 | 0.02 (≈ 0.0227 µM) | 0.5 (≈ 0.567 µM) | 16 (≈ 18.2 µM) | 5.74 |
